Laboratory results taken from PMC10089208 (Proceedings of the National Academy of Sciences of the …, 2023).
Values belong to the molecule of their own block, whether it stands above or below them. Bridge positions count the residues as written; N and C are the ends. Peptide text beside a SMILES is read from it.

Legend:
[1] = system: Wnt1-mediated β-catenin signaling; assay: TOPbrite dual-luciferase reporter assay, inhibition of Wnt1-mediated signaling; assay type: cell-based, human; conditions: HEK293 TOPbrite cells transfected with Wnt1; treatment 6 h before measurement
Outline: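 Wnt1 construct was transfected with FuGENE HD into TOPbrite/Renilla HEK293 cells (DMEM/F12, 10% FBS, hygromycin, 37 °C), seeded 24 h earlier, then incubated 24–48 h. Linker peptides or LRP6 Fabs were added 6 h before reading. Dual-Glo firefly/Renilla luminescence ratio was calculated, in some instances normalized to nontreated controls.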

LRP6E1E2 = assay: ELISA competition assay of Wnt.cys peptides with Fab YW210 for LRP6E1E2; assay type: binding, human; conditions: LRP6E1E2 constant at 3x EC50, serial dilution of YW210
Reck = assay: ELISA binding of linker peptides to Reck; conditions: immobilised biotinylated peptide
Outline: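 Neutravidin-coated (5 μg/mL) plates blocked with 0.5% BSA/PBS for 2 h at room temperature, then loaded with 1 μg biotinylated linker peptide per well. Serial dilutions of His-tagged Reck in PBS/0.5% BSA/0.05% Tween 20 were incubated for 45 min at room temperature. After washing, bound protein was detected with HRP anti-His (1:5,000, 45 min) and TMB, reading absorbance at 450 nm.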

[2] = system: HEK293 TOPbrite reporter cells, β-catenin signaling; assay type: cell-based, human; conditions: transfection of 0 to 25 ng construct, 24 to 48 h; normalized to empty vector
Outline: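 HEK293 cells carried a stable firefly TOPbrite Wnt reporter plus pRL-SV40 Renilla and were kept in DMEM/F12 (50:50) with 10% FBS, GlutaMAX and 40 μg/mL hygromycin at 37 °C, 5% CO2. Cells were seeded at 20,000–40,000 per well, grown 24 h, then transfected with 0–25 ng Wnt or chimera construct using FuGENE HD. After 24–48 h, Dual-Glo firefly/Renilla ratio was normalized to empty vector.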

[3] = system: HEK293 luciferase reporter cells, phospho-LRP6 and active β-catenin; assay type: cell-based, human; conditions: overexpression, 250 ng DNA, 24 h, Western blot
[4] = target: hLRP6_(E1E2) (residues 20 to 631), C-terminal hexahistidine-tag, for ELISA (human, UniProt O75581); assay: ELISA
Chain of hLRP6_(E1E2) (residues 20 to 631), C-terminal hexahistidine-tag, for ELISA (O75581 20-631): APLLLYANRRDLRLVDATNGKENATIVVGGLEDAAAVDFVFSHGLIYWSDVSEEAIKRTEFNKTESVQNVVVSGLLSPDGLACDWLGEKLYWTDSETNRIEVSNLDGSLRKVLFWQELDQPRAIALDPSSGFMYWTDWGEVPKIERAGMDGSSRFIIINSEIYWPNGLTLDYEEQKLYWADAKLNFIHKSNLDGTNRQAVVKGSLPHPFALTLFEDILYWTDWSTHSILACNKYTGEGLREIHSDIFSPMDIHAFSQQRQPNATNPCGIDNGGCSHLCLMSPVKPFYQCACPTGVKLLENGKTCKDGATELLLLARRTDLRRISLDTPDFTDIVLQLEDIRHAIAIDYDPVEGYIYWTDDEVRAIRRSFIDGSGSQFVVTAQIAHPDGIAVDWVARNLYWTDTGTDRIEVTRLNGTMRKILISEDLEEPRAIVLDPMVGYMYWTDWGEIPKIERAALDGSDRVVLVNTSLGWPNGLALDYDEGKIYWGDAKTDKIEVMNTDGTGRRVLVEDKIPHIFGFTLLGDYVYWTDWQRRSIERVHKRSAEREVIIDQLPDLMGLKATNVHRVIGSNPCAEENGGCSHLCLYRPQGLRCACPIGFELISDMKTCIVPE

Molecule: YW210: Fab that binds predominantly to the LRP6 E1 domain [reference compound]
- inhibition of Wnt1-mediated β-catenin signaling [1]: inhibited Wnt1-induced signaling

Molecule: CC(C)C[C@@H]1NC(=O)[C@H](CCC(=O)O)NC(=O)[C@H](C)NC(=O)[C@H](CCCNC(=N)N)NC(=O)[C@H](CO)NC(=O)[C@H](C)NC(=O)[C@H](CCCNC(=N)N)NC(=O)[C@H](CC(N)=O)NC(=O)[C@H](CO)NC(=O)CNC(=O)[C@H](CCCNC(=N)N)NC(=O)[C@H](CC(N)=O)NC(=O)CNC(=O)[C@H](Cc2ccc(O)cc2)NC(=O)[C@H](CC(C)C)NC(=O)[C@H](C(C)C)NC(=O)[C@H](CCCNC(=N)N)NC(=O)[C@H](CO)NC(=O)[C@@H](NC(=O)CN)CSSC[C@@H](C(=O)N[C@H](C(=O)O)C(C)C)NC(=O)[C@H](CC(=O)O)NC(=O)[C@H](Cc2c[nH]cn2)NC(=O)[C@@H]2CCCN2C(=O)[C@H](CO)NC(=O)[C@@H]2CCCN2C(=O)[C@@H]2CCCN2C(=O)[C@H](CCCCN)NC(=O)[C@H](Cc2c[nH]cn2)NC(=O)[C@H](C)NC(=O)[C@@H]2CCCN2C(=O)[C@H](CC(=O)O)NC(=O)[C@H](CCC(=O)O)NC(=O)[C@@H]2CCCN2C(=O)[C@H](CCC(=O)O)NC(=O)[C@H](CC(C)C)NC(=O)[C@H](CCCNC(=N)N)NC(=O)[C@H](CC(C)C)NC1=O [W1.cys] (H-GCSRVLYGNRGSNRASRAELLRLEPEDPAHKPPSPHDCV-OH; disulfide 2-38; N-terminus and C-terminus assumed)
- inhibition of Wnt1-mediated β-catenin signaling [1]: inhibited
- competition of Fab YW210 with the peptide for LRP6E1E2 binding (LRP6E1E2): competed strongly

B1: Wnt1: human Wnt1, canonical, overexpressed (protein, UniProt P04628 28-370, looked up)
Proto-oncogene Wnt-1: ANSSGRWWGIVNVASSTNLLTDSKSLQLVLEPSLQLLSRKQRRLIRQNPGILHSVSGGLQSAVRECKWQFRNRRWNCPTAPGPHLFGKIVNRGCRETAFIFAITSAGVTHSVARSCSEGSIESCTCDYRRRGPGGPDWHWGGCSDNIDFGRLFGREFVDSGEKGRDLRFLMNLHNNEAGRTTVFSEMRQECKCHGMSGSCTVRTCWMRLPTLRAVGDVLRDRFDGASRVLYGNRGSNRASRAELLRLEPEDPAHKPPSPHDLVYFEKSPNFCTYSGRLGTAGTAGRACNSSSPALDGCELLCCGRGHRTRTQRVTERCNCTFHWCCHVSCRNCTHTRVLHECL
- β-catenin signaling induced by overexpression (TOPbrite) [2]: induced β-catenin signaling
- LRP6 phosphorylation [3]: induced
- accumulation of active (nonphosphorylated) β-catenin [3]: induced

B2: Wnt3a: human Wnt3a, canonical, overexpressed (protein, UniProt P56704 19-352, looked up)
Protein Wnt-3a: SYPIWWSLAVGPQYSSLGSQPILCASIPGLVPKQLRFCRNYVEIMPSVAEGIKIGIQECQHQFRGRRWNCTTVHDSLAIFGPVLDKATRESAFVHAIASAGVAFAVTRSCAEGTAAICGCSSRHQGSPGKGWKWGGCSEDIEFGGMVSREFADARENRPDARSAMNRHNNEAGRQAIASHMHLKCKCHGLSGSCEVKTCWWSQPDFRAIGDFLKDKYDSASEMVVEKHRESRGWVETLRPRYTYFKVPTERDLVYYEASPNFCEPNPETGSFGTRDRTCNVSSHGIDGCDLLCCGRGHNARAERRREKCRCVFHWCCYVSCQECTRVYDVHTCK
- β-catenin signaling induced by overexpression (TOPbrite) [2]: induced β-catenin signaling
- LRP6 phosphorylation [3]: induced
- accumulation of active (nonphosphorylated) β-catenin [3]: induced

The next lines start with the values.

- inhibition of Wnt1-mediated β-catenin signaling [1]: inhibited
- competition of Fab YW210 with the peptide for LRP6E1E2 binding (LRP6E1E2): competed strongly
Molecule: CSCC[C@@H]1NC(=O)[C@H](C(C)C)NC(=O)[C@H](CCC(N)=O)NC(=O)[C@H](C(C)C)NC(=O)[C@@H](NC(=O)CN)CSSC[C@@H](C(=O)N[C@H](C(=O)O)C(C)C)NC(=O)[C@H](CC(=O)O)NC(=O)[C@H]([C@@H](C)O)NC(=O)[C@H](CCCNC(=N)N)NC(=O)[C@H]([C@@H](C)O)NC(=O)[C@H](C)NC(=O)[C@H](CCCNC(=N)N)NC(=O)[C@H](CCCNC(=N)N)NC(=O)[C@H](Cc2ccc(O)cc2)NC(=O)CNC(=O)[C@H](CCC(N)=O)NC(=O)[C@H](CCCNC(=N)N)NC(=O)[C@H](C)NC(=O)[C@H](C)NC(=O)[C@H]([C@@H](C)O)NC(=O)[C@H](Cc2ccccc2)NC(=O)[C@H](CC(N)=O)NC(=O)[C@H](C)NC(=O)CNC(=O)[C@H](CC(=O)O)NC(=O)[C@H](CCC(N)=O)NC(=O)[C@H]([C@@H](C)O)NC(=O)[C@H](C)NC1=O [W2b.cys] (H-GCVQVMATQDGANFTAARQGYRRATRTDCV-OH; disulfide 2-29; N-terminus and C-terminus assumed)

- competition of Fab YW210 with the peptide for LRP6E1E2 binding (LRP6E1E2): could not be outcompeted
Molecule: CSCC[C@@H]1NC(=O)[C@H](CCC(=O)O)NC(=O)[C@H](CO)NC(=O)[C@@H](NC(=O)[C@@H](N)CO)CSSC[C@@H](C(=O)N[C@H](C(=O)O)C(C)C)NC(=O)[C@H](CC(=O)O)NC(=O)[C@H](CCCNC(=N)N)NC(=O)[C@H](CCC(=O)O)NC(=O)[C@H]([C@@H](C)O)NC(=O)[C@@H]2CCCN2C(=O)[C@H](C(C)C)NC(=O)[C@H](CCCCN)NC(=O)[C@H](Cc2ccccc2)NC(=O)[C@H](Cc2ccc(O)cc2)NC(=O)[C@H]([C@@H](C)O)NC(=O)[C@H](Cc2ccc(O)cc2)NC(=O)[C@H](CCCNC(=N)N)NC(=O)[C@@H]2CCCN2C(=O)[C@H](CCCNC(=N)N)NC(=O)[C@H](CC(C)C)NC(=O)[C@H]([C@@H](C)O)NC(=O)[C@H](CCC(=O)O)NC(=O)[C@H](C(C)C)NC(=O)[C@H](Cc2c[nH]c3ccccc23)NC(=O)CNC(=O)[C@H](CCCNC(=N)N)NC(=O)[C@H](CO)NC(=O)[C@H](CCC(=O)O)NC(=O)[C@H](CCCNC(=N)N)NC(=O)[C@H](Cc2c[nH]cn2)NC(=O)[C@H](CCCCN)NC(=O)[C@H](CCC(=O)O)NC(=O)[C@H](C(C)C)NC(=O)[C@H](C(C)C)NC1=O [W3a.cys] (H-SCSEMVVEKHRESRGWVETLRPRYTYFKVPTERDCV-OH; disulfide 2-35; N-terminus and C-terminus assumed)

- binding to Reck (Reck): bound Reck
- inhibition of Wnt1-mediated β-catenin signaling [1]: inhibited
- competition of Fab YW210 with the peptide for LRP6E1E2 binding (LRP6E1E2): partially
Molecule: CC[C@H](C)[C@@H]1NC(=O)[C@H](CCCCN)NC(=O)[C@H](CC(C)C)NC(=O)[C@H](Cc2ccccc2)NC(=O)[C@H]([C@@H](C)O)NC(=O)[C@@H]2CCCN2C(=O)[C@H](CCCNC(=N)N)NC(=O)[C@H](CCCCN)NC(=O)[C@H](CC(N)=O)NC(=O)[C@H](CCCNC(=N)N)NC(=O)[C@H](CO)NC(=O)[C@H](C)NC(=O)[C@H](CCCNC(=N)N)NC(=O)[C@H](C(C)C)NC(=O)[C@@H]2CCCN2C(=O)[C@H](CCC(=O)O)NC(=O)[C@H](C(C)C)NC(=O)[C@H](Cc2c[nH]cn2)NC(=O)[C@H](C(C)C)NC(=O)[C@@H](NC(=O)[C@@H](N)CCC(=O)O)CSSC[C@@H](C(=O)N[C@H](C(=O)O)C(C)C)NC(=O)[C@H](CC(=O)O)NC(=O)[C@H]([C@@H](C)O)NC(=O)[C@H](CC(=O)O)NC(=O)[C@H](CCSC)NC(=O)[C@@H]2CCCN2C(=O)[C@H](CCCCN)NC(=O)[C@H](CCCNC(=N)N)NC(=O)[C@H](Cc2ccc(O)cc2)NC(=O)[C@H](CO)NC(=O)[C@H](CC(C)C)NC(=O)[C@@H]2CCCN2C(=O)[C@H](CCCCN)NC(=O)[C@H](CCCCN)NC1=O [W7a.cys] (H-ECVHVEPVRASRNKRPTFLKIKKPLSYRKPMDTDCV-OH; disulfide 2-35; N-terminus and C-terminus assumed)

- binding result [4]: binds
B3: YW210.09 Fab (Fab, V domains shown)
VH: EVQLVESGGGLVQPGGSLRLSCAASGFTFTNSYIHWVRQAPGKGLEWVGWITPYGGYTNYADSVKGRFTISADTSKNTAYLQMNSLRAEDTAVYYCARGSGHVNAVKNYGYVMDYWGQGTLVTVSS
VL: DIQMTQSPSSLSASVGDRVTITCRASQDVSTAVAWYQQKPGKAPKLLIYSASFLYSGVPSRFSGSGSGTDFTLTISSLQPEDFATYYCQQSYTTPPTFGQGTKVEIK
